In publication PMC6893110 (Molecular imaging and biology, 2020):

How the values were obtained:
MCF7 tumors = assay: Ex vivo biodistribution of [^124I]IPAG in MCF7 tumor-bearing mice; design: species or system athymic nude mice; details: n = 5
Summary of the method: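 Female athymic nude mice (6–8 wk) got s.c. 17β-estradiol pellets (0.75 mg) 72 h before s.c. forelimb implant of 1×10^7 MCF7 cells in 1:1 Matrigel/medium. Tumors were 100–300 mm³. Mice got 0.1% KI i.p. 1 h before i.v. tracer (20–30 μCi in 5% ethanol/0.9% saline) and were euthanised by CO₂ at 4, 24, 48 or 72 h. Organs were weighed and gamma-counted, with background and decay correction. Injected dose was taken from syringe activity before and after injection. Results are %ID/g, mean and SD.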

MCF7 tumor xenografts = assay: PET imaging of [^124I]IPAG in MCF7 tumor-bearing mice; type: in vivo, athymic nude mice
Summary of the method: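 Female athymic nude mice (n=5) carried estradiol-supported s.c. MCF7 xenografts on the right forelimb (100–300 mm³). They got 0.1% KI i.p. 1 h before i.v. tracer (200 μCi, 7.4 MBq, in 150 μL 0.5% ethanol/saline). Mice were anaesthetised with 2% isoflurane in air for 15 min and scanned by microPET at serial times up to 144 h post-injection. Images were read visually and tumor maximum pixel values recorded.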

S1R [1] = target: S1R (Homo sapiens, UniProt Q99720); type: binding
Chain of S1R (Homo sapiens, UniProt Q99720) (Q99720 whole entry): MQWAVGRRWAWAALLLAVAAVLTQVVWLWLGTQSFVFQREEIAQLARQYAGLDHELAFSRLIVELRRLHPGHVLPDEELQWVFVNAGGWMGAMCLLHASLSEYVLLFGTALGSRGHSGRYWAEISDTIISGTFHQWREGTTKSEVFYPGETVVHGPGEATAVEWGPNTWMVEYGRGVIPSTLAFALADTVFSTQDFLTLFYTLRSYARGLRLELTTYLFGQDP

MCF-7 tumor xenografts = assay: In vivo tracer dilution; design: species or system athymic nude mice; details: for reduction of [^124I]IPAG tumor uptake: 100-fold excess of IPAG
Summary of the method: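 MCF7-xenografted athymic nude mice (estradiol-supplemented, 100–300 mm³ tumors) got KI i.p. 1 h before i.v. co-injection. […] Mice were euthanised at 24, 48 or 72 h and organs weighed and gamma-counted. %ID/g was decay- and background-corrected.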

LNCaP tumors = assay: PET imaging blocking study in LNCaP tumor-bearing mice; type: in vivo, athymic nude mice; details: 100-fold excess of cold IPAG co-injected with [^124I]IPAG
Summary of the method: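 LNCaP cells (5×10^6 in 1:1 Matrigel/medium) were grown s.c. on the hind limb of athymic nude mice for 3–5 weeks. Mice got 0.1% KI i.p. 1 h before i.v. tracer (200 μCi in 150 μL 0.5% ethanol/saline) co-injected with 100-fold excess unlabeled IPAG. Under 2% isoflurane, mice were imaged by microPET at 4, 24 and 72 h. %ID/g came from regions of interest drawn on the PET images.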

[2] = Solubility of IPAG in assay media; type: physicochemical; details: in both cell media and PBS
S1R [3] = details: read-out: Kd for S1R; binding to S1R; no reference given; cited from earlier work

N=C(Nc1ccc([124I])cc1)NC1C2CC3CC(C2)CC1C3 (stereo not shown) [[^124I]IPAG, I-124 labeled 1-(4-iodophenyl)-3-(2-adamantyl)guanidine]
%ID/g uptake in MCF7 tumors (MCF7 tumors; 4 h post i.v. injection): 1.53 ± 0.27 %ID/g | %ID/g uptake in MCF7 tumors (MCF7 tumors; 24 h post i.v. injection): 1.09 ± 0.24 %ID/g | %ID/g uptake in MCF7 tumors (MCF7 tumors; 48 h post i.v. injection): 0.94 ± 0.23 %ID/g | uptake at extended time post injection (PET imaging) (MCF7 tumor xenografts; 144 h post injection): ~ 0.17 % ID/g

N=C(Nc1ccc(I)cc1)NC1C2CC3CC(C2)CC1C3 (stereo not shown) [IPAG, 1-(4-iodophenyl)-3-(2-adamantyl)guanidine]
IC50 (S1R [1]): 4.7 to 14.1 nM | inhibitory constants in vitro (S1R [1]; competition against radioiodinated IPAG, sigma-1): nanomolar | reduction of [^124I]IPAG tumor uptake (MCF-7 tumor xenografts; 24 h): 81.14% | reduction of [^124I]IPAG tumor uptake (MCF-7 tumor xenografts; 48 h): 88.74% | calculated %ID/g values (PET ROI) versus [^124I]IPAG alone (LNCaP tumors): significantly lower | clearance time from background organs (MCF7 tumor xenografts; PET imaging, mice): around 24 h | solubility [2]: poor solubility | Kd (S1R [3]): 9 nM

O=C(CCCN1CCC(O)(c2ccc(Cl)cc2)CC1)c1ccc(F)cc1 [haloperidol]
inhibition of [^124I]IPAG uptake in tumor (MCF-7 tumor xenografts; 3.5-fold excess of haloperidol i.v. with tracer, 72 h p.i.): about 3 fold
